According to ChEMBL document CHEMBL5356993, “Novel pyrazolo[3,4-d]pyrimidine derivatives: design, synthesis, anticancer evaluation, VEGFR-2 inhibition, and antiangiogenic activity” (RSC Med Chem, 2023):

Columns and labels:
Assay type in all cases: functional
Settings in all cases: read-out: GI
[1] = tested on: SNB-19; test: Antiproliferative activity against human SNB-19 cells assessed as cell growth inhibition at 10 uM incubated for 48 hrs by SRB assay relative to control
How it was run: (§1)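 Cells pre-incubated 24 h at 37°C, 5% CO2, then exposed to compound (DMSO stock diluted in medium with 50 µg/mL gentamicin) for 48 h. Adherent cells fixed with cold TCA (final 10%, 60 min, 4°C); suspension cells fixed with 16% TCA final. Stained with 0.4% SRB in 1% acetic acid for 10 min, dye solubilized in 10 mM Trizma base, absorbance read at 515 nm. Growth calculated against time-zero and untreated control plates.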

[2] = tested on: IGROV-1; test: Antiproliferative activity against human IGROV-1 cells assessed as cell growth inhibition at 10 uM incubated for 48 hrs by SRB assay relative to control
[3] = tested on: NCI-H460; test: Antiproliferative activity against human NCI-H460 cells assessed as cell growth inhibition at 10 uM incubated for 48 hrs by SRB assay relative to control
[4] = tested on: MOLT-4; test: Antiproliferative activity against human MOLT-4 cells assessed as cell growth inhibition at 10 uM incubated for 48 hrs by SRB assay relative to control
[5] = tested on: SF-268; test: Antiproliferative activity against human SF-268 cells assessed as cell growth inhibition at 10 uM incubated for 48 hrs by SRB assay relative to control
[6] = tested on: SNB-75; test: Antiproliferative activity against human SNB-75 cells assessed as cell growth inhibition at 10 uM incubated for 48 hrs by SRB assay relative to control; how it was run: as §1
[7] = tested on: NCI-H322M; test: Antiproliferative activity against human NCI-H322M cells assessed as cell growth inhibition at 10 uM incubated for 48 hrs by SRB assay relative to control
[8] = tested on: OVCAR-4; test: Antiproliferative activity against human OVCAR-4 cells assessed as cell growth inhibition at 10 uM incubated for 48 hrs by SRB assay relative to control
[9] = tested on: HOP-62; test: Antiproliferative activity against human HOP-62 cells assessed as cell growth inhibition at 10 uM incubated for 48 hrs by SRB assay relative to control
[10] = tested on: HCT-116; test: Antiproliferative activity against human HCT-116 cells assessed as cell growth inhibition at 10 uM incubated for 48 hrs by SRB assay relative to control
[11] = tested on: RPMI-8226; test: Antiproliferative activity against human RPMI-8226 cells assessed as cell growth inhibition at 10 uM incubated for 48 hrs by SRB assay relative to control
[12] = tested on: MDA-MB-435; test: Antiproliferative activity against human MDA-MB-435 cells assessed as cell growth inhibition at 10 uM incubated for 48 hrs by SRB assay relative to control
[13] = tested on: CAKI-1; test: Antiproliferative activity against human CAKI-1 cells assessed as cell growth inhibition at 10 uM incubated for 48 hrs by SRB assay relative to control
[14] = tested on: OVCAR-8; test: Antiproliferative activity against human OVCAR-8 cells assessed as cell growth inhibition at 10 uM incubated for 48 hrs by SRB assay relative to control
[15] = tested on: EKVX; test: Antiproliferative activity against human EKVX cells assessed as cell growth inhibition at 10 uM incubated for 48 hrs by SRB assay relative to control
[16] = tested on: NCI/ADR-RES; test: Antiproliferative activity against human NCI-ADR-RES cells assessed as cell growth inhibition at 10 uM incubated for 48 hrs by SRB assay relative to control
[17] = tested on: BT-549; test: Antiproliferative activity against human BT-549 cells assessed as cell growth inhibition at 10 uM incubated for 48 hrs by SRB assay relative to control
[18] = tested on: ACHN; test: Antiproliferative activity against human ACHN cells assessed as cell growth inhibition at 10 uM incubated for 48 hrs by SRB assay relative to control
[19] = tested on: T47D; test: Antiproliferative activity against human T47D cells assessed as cell growth inhibition at 10 uM incubated for 48 hrs by SRB assay relative to control; how it was run: as §1
[20] = tested on: A549; test: Antiproliferative activity against human A549 cells assessed as cell growth inhibition at 10 uM incubated for 48 hrs by SRB assay relative to control
[21] = tested on: COLO 205; test: Antiproliferative activity against human COLO 205 cells assessed as cell growth inhibition at 10 uM incubated for 48 hrs by SRB assay relative to control
[22] = tested on: PC-3; test: Antiproliferative activity against human PC-3 cells assessed as cell growth inhibition at 10 uM incubated for 48 hrs by SRB assay relative to control
[23] = tested on: HCC 2998; test: Antiproliferative activity against human HCC 2998 cells assessed as cell growth inhibition at 10 uM incubated for 48 hrs by SRB assay relative to control
[24] = tested on: MCF7; test: Antiproliferative activity against human MCF7 cells assessed as cell growth inhibition at 10 uM incubated for 48 hrs by SRB assay relative to control
[25] = tested on: NCI-H23; test: Antiproliferative activity against human NCI-H23 cells assessed as cell growth inhibition at 10 uM incubated for 48 hrs by SRB assay relative to control
[26] = tested on: SN12C; test: Antiproliferative activity against human SN12C cells assessed as cell growth inhibition at 10 uM incubated for 48 hrs by SRB assay relative to control
[27] = tested on: K562; test: Antiproliferative activity against human K562 cells assessed as cell growth inhibition at 10 uM incubated for 48 hrs by SRB assay relative to control
[28] = tested on: DU-145; test: Antiproliferative activity against human DU-145 cells assessed as cell growth inhibition at 10 uM incubated for 48 hrs by SRB assay relative to control
[29] = tested on: HCT-15; test: Antiproliferative activity against human HCT-15 cells assessed as cell growth inhibition at 10 uM incubated for 48 hrs by SRB assay relative to control
[30] = tested on: Malme-3M; test: Antiproliferative activity against human Malme-3M cells assessed as cell growth inhibition at 10 uM incubated for 48 hrs by SRB assay relative to control
[31] = tested on: UACC-62; test: Antiproliferative activity against human UACC-62 cells assessed as cell growth inhibition at 10 uM incubated for 48 hrs by SRB assay relative to control; how it was run: as §1
[32] = tested on: LOX IMVI; test: Antiproliferative activity against human LOX IMVI cells assessed as cell growth inhibition at 10 uM incubated for 48 hrs by SRB assay relative to control
[33] = tested on: 786-0; test: Antiproliferative activity against human 786-0 cells assessed as cell growth inhibition at 10 uM incubated for 48 hrs by SRB assay relative to control
[34] = tested on: MDA-MB-468; test: Antiproliferative activity against human MDA-MB-468 cells assessed as cell growth inhibition at 10 uM incubated for 48 hrs by SRB assay relative to control

SMILES | inhibition of growth at 10 µM [1] [%] | inhibition of growth at 10 µM [2] [%] | inhibition of growth at 10 µM [3] [%] | inhibition of growth at 10 µM [4] [%] | inhibition of growth at 10 µM [5] [%] | inhibition of growth at 10 µM [6] [%] | inhibition of growth at 10 µM [7] [%] | inhibition of growth at 10 µM [8] [%] | inhibition of growth at 10 µM [9] [%] | inhibition of growth at 10 µM [10] [%] | inhibition of growth at 10 µM [11] [%] | inhibition of growth at 10 µM [12] [%] | inhibition of growth at 10 µM [13] [%] | inhibition of growth at 10 µM [14] [%] | inhibition of growth at 10 µM [15] [%] | inhibition of growth at 10 µM [16] [%] | inhibition of growth at 10 µM [17] [%] | inhibition of growth at 10 µM [18] [%] | inhibition of growth at 10 µM [19] [%] | inhibition of growth at 10 µM [20] [%] | also measured
Cc1nc2c(cnn2-c2ccccc2)c(=O)n1-c1ccc(NC(=O)c2ccccc2)cc1 | 23.6 | < 15 | 27.9 | 68.1 | 21.5 | 43.2 | < 15 | 53.2 | 37.9 | 41.9 | 43.6 | 27.2 | 33.4 | 38.4 | 65.7 | 30.4 | 39.1 | 36.7 | 72.4 | 28.9 | inhibition of growth at 10 µM [21]: 20.2%; inhibition of growth at 10 µM [22]: 29.5%; inhibition of growth at 10 µM [23]: < 15%; inhibition of growth at 10 µM [24]: 47.1%; inhibition of growth at 10 µM [25]: 45.5%; inhibition of growth at 10 µM [26]: 24.3%; inhibition of growth at 10 µM [27]: 66.8%; inhibition of growth at 10 µM [28]: 18.6%; inhibition of growth at 10 µM [29]: 20.2%; inhibition of growth at 10 µM [30]: 29.8%; inhibition of growth at 10 µM [31]: 36.8%; inhibition of growth at 10 µM [32]: 26.8%; inhibition of growth at 10 µM [33]: 20.4%; inhibition of growth at 10 µM [34]: 71%
Cc1ccc(C(=O)Nc2ccc(-n3c(C)nc4c(cnn4-c4ccccc4)c3=O)cc2)cc1 | 17.9 | 28.4 | 24.6 | 65.7 | < 15 | 17.2 | < 15 | 50.2 | 21.2 | 48.5 | 41.6 | 29.4 | 27.6 | 23.2 | 69.5 | 47.3 | 40.8 | 38.2 | 65.4 | 34.2 | inhibition of growth at 10 µM [21]: 22.6%; inhibition of growth at 10 µM [22]: 28.4%; inhibition of growth at 10 µM [23]: < 15%; inhibition of growth at 10 µM [24]: 52.2%; inhibition of growth at 10 µM [25]: 46.5%; inhibition of growth at 10 µM [26]: 26.7%; inhibition of growth at 10 µM [27]: 68.8%; inhibition of growth at 10 µM [28]: 15.1%; inhibition of growth at 10 µM [29]: 24.6%; inhibition of growth at 10 µM [30]: 32.3%; inhibition of growth at 10 µM [31]: 39.2%; inhibition of growth at 10 µM [32]: 32.8%; inhibition of growth at 10 µM [33]: < 15%; inhibition of growth at 10 µM [34]: 78.9%
Cc1nc2c(cnn2-c2ccccc2)c(=O)n1-c1ccc(N2C(=O)C=CC2=O)cc1 | < 15 | < 15 | < 15 | < 15 | < 15 | < 15 | < 15 | < 15 | < 15 | < 15 | < 15 | < 15 | < 15 | < 15 | < 15 | < 15 | < 15 | < 15 | < 15 | < 15 | inhibition of growth at 10 µM [21]: < 15%; inhibition of growth at 10 µM [22]: < 15%; inhibition of growth at 10 µM [23]: < 15%; inhibition of growth at 10 µM [24]: < 15%; inhibition of growth at 10 µM [25]: < 15%; inhibition of growth at 10 µM [26]: < 15%; inhibition of growth at 10 µM [27]: < 15%; inhibition of growth at 10 µM [28]: < 15%; inhibition of growth at 10 µM [29]: < 15%; inhibition of growth at 10 µM [30]: < 15%; inhibition of growth at 10 µM [31]: < 15%; inhibition of growth at 10 µM [32]: < 15%; inhibition of growth at 10 µM [33]: < 15%; inhibition of growth at 10 µM [34]: 18.6%
COc1ccc(/C=C/C(=O)c2ccc(-n3c(C)nc4c(cnn4-c4ccccc4)c3=O)cc2)cc1 | 18.2 | < 15 | < 15 | 55.3 | < 15 | < 15 | < 15 | 34.3 | 19.5 | 90.3 | > 100 | 88.8 | 25 | 16.6 | 57.1 | 37.6 | 55 | 29 | 65.3 | < 15 | inhibition of growth at 10 µM [21]: < 15%; inhibition of growth at 10 µM [22]: 34.9%; inhibition of growth at 10 µM [23]: < 15%; inhibition of growth at 10 µM [24]: 91.7%; inhibition of growth at 10 µM [25]: 27.6%; inhibition of growth at 10 µM [26]: 18.4%; inhibition of growth at 10 µM [27]: 87.6%; inhibition of growth at 10 µM [28]: 16.8%; inhibition of growth at 10 µM [29]: 46.5%; inhibition of growth at 10 µM [30]: 39.5%; inhibition of growth at 10 µM [31]: 50%; inhibition of growth at 10 µM [32]: 56%; inhibition of growth at 10 µM [33]: 15.4%; inhibition of growth at 10 µM [34]: 88.7%
Cc1nc2c(cnn2-c2ccccc2)c(=O)n1-c1ccc(/N=C2\C(=O)Nc3ccccc32)cc1 | 36 | 34.7 | < 15 | 34.1 | < 15 | < 15 | < 15 | 43.9 | < 15 | 17.9 | 36.5 | < 15 | 31.7 | 24.8 | 52.1 | < 15 | 22.1 | 27.7 | 38.3 | < 15 | inhibition of growth at 10 µM [21]: < 15%; inhibition of growth at 10 µM [22]: 24%; inhibition of growth at 10 µM [23]: < 15%; inhibition of growth at 10 µM [24]: 33.7%; inhibition of growth at 10 µM [25]: 30.7%; inhibition of growth at 10 µM [26]: 37.3%; inhibition of growth at 10 µM [27]: 34.4%; inhibition of growth at 10 µM [28]: < 15%; inhibition of growth at 10 µM [29]: 15.7%; inhibition of growth at 10 µM [30]: 23.1%; inhibition of growth at 10 µM [31]: 36.2%; inhibition of growth at 10 µM [32]: 18.3%; inhibition of growth at 10 µM [33]: < 15%; inhibition of growth at 10 µM [34]: 51.4%
